Data on 7 compounds can be found in ChEMBL document CHEMBL3407477, “Synthesis and biological evaluation of compact, conformationally constrained bifunctional opioid agonist - neurokinin-1 antagonist peptidomimetics” (Eur J Med Chem, 2015).

The target of one series is Substance-P receptor (Homo sapiens, UniProt P25103). Nature of the series: Displacement of [3H]SP from human NK1 receptor expressed in CHO cells after 20 mins by liquid scintillation counting analysis. It counts as cell-based. An outline of the steps: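 Membranes from hNK1/CHO cells (20 µg) were incubated with 0.4 nM [3H]SP and six test concentrations in duplicate. Buffer was 50 mM Tris pH 7.4 with 5 mM MgCl2, bacitracin, bestatin, captopril and PMSF, for 20 min at 25 °C. Nonspecific binding was defined with 10 µM SP. Samples were filtered on PEI-soaked GF/B, counted by scintillation, three independent experiments. Ki by Cheng-Prusoff from nonlinear-regression IC50.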
Sequence of Substance-P receptor (P25103 whole entry): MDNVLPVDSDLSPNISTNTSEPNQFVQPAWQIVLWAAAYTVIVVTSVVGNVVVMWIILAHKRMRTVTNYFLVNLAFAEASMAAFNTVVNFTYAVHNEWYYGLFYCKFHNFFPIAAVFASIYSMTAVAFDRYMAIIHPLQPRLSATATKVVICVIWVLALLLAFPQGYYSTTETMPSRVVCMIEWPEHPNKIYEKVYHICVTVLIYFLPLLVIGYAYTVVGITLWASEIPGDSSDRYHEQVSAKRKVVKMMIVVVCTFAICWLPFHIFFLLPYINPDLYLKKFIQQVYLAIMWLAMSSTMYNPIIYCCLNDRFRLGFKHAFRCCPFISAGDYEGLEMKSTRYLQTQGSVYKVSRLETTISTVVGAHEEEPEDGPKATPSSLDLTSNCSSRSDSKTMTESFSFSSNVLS

For series [1], the species on record is Rattus norvegicus. As to the kind of experiment: Reduction of hyperalgesia in Wistar rat chronic constriction injury model at 1 nmol, it measured 7 days post CCI challenge by cold plate test. It counts as functional, organism-based. An outline of the steps:
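In catheterized male Wistar rats with sciatic CCI, a single i.t. dose in water for injection was given on day 7. Thermal hyperalgesia was measured 30 min later as latency to hind-paw shake on a 5 °C cold plate. Data are %MPE, 6-12 rats/group, ANOVA with Bonferroni.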

The species named for series [2] is Rattus norvegicus. As to the kind of experiment: Selectivity ratio of Ki for rat brain DOR to Ki for rat brain MOR.
The species named for series [3] is Rattus norvegicus. As to the kind of experiment: Antinociceptive activity in Wistar rat at 0.001 to 0.1 nmol, it after 30 mins by tail flick test. It counts as functional, organism-based. The procedure, abridged: (§1)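 Naive male Wistar rats (250-300 g) with i.t. catheters received a single i.t. injection in water for injection (5 µl plus 10 µl flush), 7 days after catheter implantation. Tail-flick latency to a light-bulb heat stimulus at two-thirds of tail length was read 30 min post-dose (timepoints up to 180 min), with a 9 s cut-off. Data are %MPE = (TL-BL)/(cut-off-BL)×100, 7-12 rats/group, ANOVA with Bonferroni.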

The species entered for series [4] is Rattus norvegicus. As to the kind of experiment: Antiallodynic effect in Wistar rat chronic constriction injury model at 0.001 to 1 nmol, it measured 7 days post CCI challenge by Von Frey test. It is filed as functional, organism-based. An outline of the steps: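 Male Wistar rats (300-350 g) with i.t. catheters (L4-L6) had CCI made by four loose silk ligatures on the right sciatic nerve. On day 7 they received a single i.t. dose in water for injection. Mechanical allodynia was measured 30 min later with an automatic von Frey device (0.5-26 g) on the midplantar hind paw. Data are %MPE, 6-12 rats/group, ANOVA with Bonferroni.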

In series [5] the target is Delta-type opioid receptor (Mus musculus, UniProt P32300). Nature of the series: Activation of DOR in mouse vas deferens. An outline of the steps:
(§2)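 Isolated guinea pig ileum (MOR) and mouse vas deferens (DOR) bioassays. A [Leu5]enkephalin standard dose-response curve was run on each tissue preparation, and test IC50 values were normalized to it. Values are means of 3-4 experiments.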

The target in series [6] is Mu-type opioid receptor (Rattus norvegicus, UniProt P33535). Nature of the series: Displacement of [3H]DAMGO from rat brain MOR after 2 hrs. The procedure, abridged:
(§3)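 Rat brain membranes were incubated 2 h at 0 °C with 0.72 nM [3H]DAMGO (MOR) or 0.78 nM [3H]DSLET (DOR). IC50 came from log-dose displacement curves.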

For series [7], the target named is Mu-type opioid receptor (Cavia porcellus, UniProt P97266). As to the kind of experiment: Activation of MOR in guinea pig ileum. It counts as tissue-based. An outline of the steps:
as §2

The target in series [8] is Delta-type opioid receptor (Rattus norvegicus, UniProt P33533). Nature of the series: Displacement of [3H]DSLET from rat brain DOR after 2 hrs. The procedure, abridged: as §3
Sequence of Delta-type opioid receptor (Rattus norvegicus, UniProt P33533) (P33533 whole entry): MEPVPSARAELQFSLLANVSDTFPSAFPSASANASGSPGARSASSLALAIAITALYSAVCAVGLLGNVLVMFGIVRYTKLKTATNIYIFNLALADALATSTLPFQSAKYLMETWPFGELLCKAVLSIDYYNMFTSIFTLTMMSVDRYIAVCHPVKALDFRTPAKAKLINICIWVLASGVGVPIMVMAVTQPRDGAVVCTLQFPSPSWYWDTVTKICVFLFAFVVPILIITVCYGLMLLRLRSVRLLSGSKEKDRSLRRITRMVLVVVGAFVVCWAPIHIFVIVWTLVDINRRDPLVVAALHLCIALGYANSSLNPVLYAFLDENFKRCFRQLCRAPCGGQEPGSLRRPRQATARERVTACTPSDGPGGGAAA
The target of series [9] is Mu-type opioid receptor (Cavia porcellus) (UniProt P97266). Nature of the series: Partial agonist activity at MOR in guinea pig ileum. It counts as tissue-based. The procedure, abridged: as §2
Sequence of Mu-type opioid receptor (Cavia porcellus) (P97266 whole entry): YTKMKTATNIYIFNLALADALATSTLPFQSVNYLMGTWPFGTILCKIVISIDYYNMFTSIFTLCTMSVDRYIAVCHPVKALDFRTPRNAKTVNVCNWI
The target is the same in series [10]. As to the kind of experiment: Antagonist activity at MOR in guinea pig ileum. It is filed as tissue-based.
The next series concerns Mus musculus. Nature of the series: Antinociceptive activity in C57Bl6 mouse at 1.21 umol/kg, iv after 30 mins by tail flick test. It is filed as functional, organism-based. An outline of the steps:
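Male C57Bl6 mice (25-28 g) received a single i.v. dose dissolved in saline or water for injection. Radiant-heat tail-flick latency was measured at 5, 15, 30, 60, 120 and 180 min, with a 7 s cut-off. Data are %MPE, 6-8 mice/group.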

For series [11], the species on record is Rattus norvegicus. Nature of the series: Antinociceptive activity in Wistar rat at 0.001 to 0.1 nmol, it after 30 mins to 2 hrs by tail flick test. It counts as functional, organism-based.
The species entered for series [12] is Rattus norvegicus. Nature of the series: Toxicity in Wistar rat chronic constriction injury model at 1 nmol, it measured 7 days post CCI challenge. It is filed as organism-based. The following applies: in vivo, icv_or_intrathecal, 168 h.
The species named for series [13] is Rattus norvegicus. Nature of the series: Antinociceptive activity in Wistar rat at 0.1 nmol, it after 30 mins by tail flick test. It counts as functional. The procedure, abridged:
as §1

The source made the active and inactive calls.

Sequence of Delta-type opioid receptor (Mus musculus, UniProt P32300) (P32300 whole entry): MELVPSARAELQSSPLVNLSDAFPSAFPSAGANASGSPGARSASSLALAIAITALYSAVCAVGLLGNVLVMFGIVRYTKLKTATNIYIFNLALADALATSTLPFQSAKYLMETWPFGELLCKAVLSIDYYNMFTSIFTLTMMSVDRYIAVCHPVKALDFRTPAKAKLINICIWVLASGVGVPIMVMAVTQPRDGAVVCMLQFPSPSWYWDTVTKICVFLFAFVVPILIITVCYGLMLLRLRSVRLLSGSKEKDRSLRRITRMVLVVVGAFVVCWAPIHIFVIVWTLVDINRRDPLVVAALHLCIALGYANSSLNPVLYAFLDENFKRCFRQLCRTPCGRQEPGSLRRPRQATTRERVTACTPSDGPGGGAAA
Sequence of Mu-type opioid receptor (Rattus norvegicus, UniProt P33535) (P33535 whole entry): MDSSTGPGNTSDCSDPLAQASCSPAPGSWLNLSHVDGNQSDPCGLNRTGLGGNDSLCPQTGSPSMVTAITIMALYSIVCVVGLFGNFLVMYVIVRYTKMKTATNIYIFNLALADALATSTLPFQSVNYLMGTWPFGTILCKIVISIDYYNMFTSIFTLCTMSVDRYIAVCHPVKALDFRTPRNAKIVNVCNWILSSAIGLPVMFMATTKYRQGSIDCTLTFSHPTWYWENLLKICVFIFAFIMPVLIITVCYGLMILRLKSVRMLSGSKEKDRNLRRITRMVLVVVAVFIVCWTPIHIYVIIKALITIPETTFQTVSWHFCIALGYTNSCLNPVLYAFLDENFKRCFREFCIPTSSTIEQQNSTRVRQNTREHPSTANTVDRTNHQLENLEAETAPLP
Sequence of Mu-type opioid receptor (Cavia porcellus, UniProt P97266) (P97266 whole entry): as the sequence (P97266 whole entry) above

At Substance-P receptor, `Cc1cc(O)cc(C)c1C[C@H](N)C(=O)N[C@H](CCCNC(=N)N)C(=O)N[C@H]1Cc2ccccc2CN(CCC(=O)N(Cc2ccccc2)CC(C)C)C1=O` showed a Ki of 308 nM.

On to `Cc1cc(O)cc(C)c1C[C@H](N)C(=O)N[C@H](CCCNC(=N)N)C(=O)N[C@H]1Cc2ccccc2CN(CC(N)=O)C1=O`, for which the result in the series filed under Rattus norvegicus [1], in the series filed under Rattus norvegicus [3] and in the series filed under Rattus norvegicus [4] was Active. Besides, the Ratio Ki in the series filed under Rattus norvegicus [2] came to 4.

For the compound `Cc1cc(O)cc(C)c1C[C@H](N)C(=O)N[C@H](CCCNC(N)=O)C(=O)N[C@H]1Cc2ccccc2CN(CCC(=O)N(C)Cc2ccccc2)C1=O`, in the series filed under Rattus norvegicus [2], the Ratio Ki was 1.7. For the same compound, the Ki at Substance-P receptor amounted to 3000 nM; on Mu-type opioid receptor [6], 0.28 nM; in [8] it was 0.48 nM. In addition, the IC50 in series [5] came to 0.33 nM; against Mu-type opioid receptor [7] it was 0.96 nM.

Turning to `Cc1cc(O)cc(C)c1C[C@H](N)C(=O)N[C@H](CCCNC(=N)N)C(=O)N[C@H]1Cc2ccccc2CN(CC(=O)N(Cc2ccccc2)CC(C)C)C1=O`, the result in series [9] was Active. Further, at Substance-P receptor, the Ki is 1020 nM. The compound further came in with an IC50 in series [5] of 28.7 nM. Moreover, in series [10], the Ke worked out at 5.91 nM.

As to `Cc1cc(O)cc(C)c1C[C@H](N)C(=O)N[C@H](CCCNC(=N)N)C(=O)N[C@H]1Cc2ccccc2CN(CC(=O)N(C)Cc2ccccc2)C1=O`, the Ratio Ki in the series filed under Rattus norvegicus [2] is 24.8.

Regarding `Cc1cc(O)cc(C)c1C[C@H](N)C(=O)N[C@H](CCCNC(=N)N)C(=O)N[C@H]1Cc2ccccc2CN(CC(=O)NCc2ccccc2)C1=O`, the Ratio Ki in the series listed under Rattus norvegicus [2] amounted to 4.4. In addition, the results for the Ki (at Substance-P receptor; at Mu-type opioid receptor [6]; in series [8]) were 6190 nM, 0.14 nM and 0.62 nM, respectively. Moreover, the IC50 in [5] was 3.5 nM; at Mu-type opioid receptor [7], 4.44 nM.

As for `Cc1cc(O)cc(C)c1C[C@H](N)C(=O)N[C@H](CCCNC(=N)N)C(=O)N[C@H]1Cc2ccccc2CN(CCC(N)=O)C1=O`, the result in the series listed under Rattus norvegicus [1], in the series with Mus musculus, in the series listed under Rattus norvegicus [11] and in the series listed under Rattus norvegicus [4] was Active. The Ratio Ki in the series filed under Rattus norvegicus [2] came out at 12.7. In addition, in the series listed under Rattus norvegicus [12], the Activity result is “Toxic”. In the series filed under Rattus norvegicus [13], this compound showed an MPE of 99.7%.
